12 compounds from ChEMBL document CHEMBL1240464, “Synthesis, structure and in vitro antibacterial activities of new hybrid disinfectants quaternary ammonium compounds: pyridinium and quinolinium stilbene benzenesulfonates” (2010) can be followed below.

For experiment [1], the system named is Staphylococcus aureus. The experiment can be described thus: Antibacterial activity against Staphylococcus aureus TISTR517 at up to 300 ug/ml after 8 to 12 hrs by colorimetric microdilution broth technique. In kind it is functional, organism-based. Summed up: (§1)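 Broth microdilution in RPMI1640. Bacterial suspension in RPMI1640 is mixed with 1% Alamar Blue. Sample dissolved in DMSO at 25 mg/ml (stock) is added to the first row, then serially diluted two-fold down the plate to 128-fold. Plates are incubated at 37 °C for 8–12 h. MIC is the lowest concentration preventing the Alamar Blue change from blue to red. At least three repeats.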
A general note: Dilution methods test growth across graded concentrations, often in twofold steps.

Experiment [2] concerns Enterococcus faecalis. Kind of experiment: Antibacterial activity against Enterococcus faecalis TISTR459 at up to 300 ug/ml after 8 to 12 hrs by colorimetric microdilution broth technique. The experiment is classed as functional, organism-based. Summed up: as §1
For experiment [3], the system named is Shigella sonnei. The experiment can be described thus: Antibacterial activity against Shigella sonnei at up to 300 ug/ml after 8 to 12 hrs by colorimetric microdilution broth technique. In kind it is functional, organism-based. The gist of the method:
as §1

For experiment [4], the system named is Bacillus subtilis. Kind of experiment: Antibacterial activity against Bacillus subtilis at up to 300 ug/ml after 8 to 12 hrs by colorimetric microdilution broth technique. In kind it is functional, organism-based. Summed up:
as §1

The test system of experiment [5] is Enterococcus faecalis. The experiment can be described thus: Antibacterial activity against vancomycin-resistant Enterococcus faecalis ATCC 51299 at up to 300 ug/ml after 8 to 12 hrs by colorimetric microdilution broth technique. The experiment is classed as functional, organism-based. The gist of the method: (§2)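 Broth microdilution with a colorimetric read-out. Bacteria were suspended in RPMI1640 with 1% Alamar Blue. Compound was dissolved in DMSO as a 25 mg/ml stock and added to the first row, then serially halved to a 128-fold final dilution. Plates were incubated at 37 °C for 8–12 h. MIC was the lowest concentration preventing the blue-to-red indicator change. Each assay was run at least three times.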

Experiment [6] has as its system Pseudomonas aeruginosa. Kind of experiment: Antibacterial activity against Pseudomonas aeruginosa at up to 300 ug/ml after 8 to 12 hrs by colorimetric microdilution broth technique. In kind it is functional, organism-based. Summed up:
as §1

In experiment [7] the test system is Salmonella typhi. Kind of experiment: Antibacterial activity against Salmonella typhi at up to 300 ug/ml after 8 to 12 hrs by colorimetric microdilution broth technique. The experiment is classed as functional, organism-based. The conditions noted are these: Salmonella enterica subsp. enterica serovar Typhi. Summed up: as §2
Experiment [8] concerns Staphylococcus aureus. The experiment can be described thus: Antibacterial activity against methicillin-resistant Staphylococcus aureus ATCC 43300 after 8 to 12 hrs by colorimetric microdilution broth technique. The experiment is classed as functional. The gist of the method:
as §2

In experiment [9] the test system is Staphylococcus aureus. Kind of experiment: Antibacterial activity against Staphylococcus aureus TISTR517 after 8 to 12 hrs by colorimetric microdilution broth technique. In kind it is functional. Summed up:
as §1

The subject of experiment [10] is Bacillus subtilis. The experiment can be described thus: Antibacterial activity against Bacillus subtilis after 8 to 12 hrs by colorimetric microdilution broth technique. The experiment is classed as functional. The gist of the method: as §1
The test system of experiment [11] is Enterococcus faecalis. The experiment can be described thus: Antibacterial activity against vancomycin-resistant Enterococcus faecalis ATCC 51299 after 8 to 12 hrs by colorimetric microdilution broth technique. The experiment is classed as functional. Summed up: as §2
In experiment [12] the test system is Enterococcus faecalis. The experiment can be described thus: Antibacterial activity against Enterococcus faecalis TISTR459 after 8 to 12 hrs by colorimetric microdilution broth technique. The experiment is classed as functional. The gist of the method:
as §2

Experiment [13] concerns Pseudomonas aeruginosa. The experiment can be described thus: Antibacterial activity against Pseudomonas aeruginosa after 8 to 12 hrs by colorimetric microdilution broth technique. In kind it is functional. Summed up: as §1
For experiment [14], the system named is Salmonella typhi. Kind of experiment: Antibacterial activity against Salmonella typhi after 8 to 12 hrs by colorimetric microdilution broth technique. The experiment is classed as functional, Salmonella enterica subsp. enterica serovar Typhi. The conditions noted are these: Salmonella enterica. The gist of the method: as §2
For experiment [15], the system named is Shigella sonnei. Kind of experiment: Antibacterial activity against Shigella sonnei after 8 to 12 hrs by colorimetric microdilution broth technique. In kind it is functional. Summed up: as §1

Structures are written as SMILES. Calls of active or inactive are those of the source. The rule behind the calls is not given here.

For the compound `CN(C)c1ccc(/C=C/c2cccc[n+]2C)cc1`, the MIC result in the experiment on Staphylococcus aureus [1], with Enterococcus faecalis [2] and in the experiment on Shigella sonnei [3] was “inactive” in each case.
`CCOc1ccc(/C=C/c2cccc[n+]2C)cc1.Nc1ccc(S(=O)(=O)[O-])cc1`: the MIC result in the experiment with Staphylococcus aureus [1], with Bacillus subtilis [4], in the experiment on Enterococcus faecalis [5], in the experiment on Enterococcus faecalis [2], in the experiment with Pseudomonas aeruginosa [6] and in the experiment with Salmonella typhi [7] was “inactive” throughout. Moreover, the MIC (commonly the least concentration at which growth counts as inhibited) in the experiment with Shigella sonnei [3] was “inactive”.
As for `CCOc1ccc(/C=C/c2cccc[n+]2C)cc1.O=S(=O)([O-])c1ccc(Br)cc1`, the MIC entry with Staphylococcus aureus [1], in the experiment on Bacillus subtilis [4], in the experiment with Enterococcus faecalis [5], in the experiment on Enterococcus faecalis [2] and in the experiment with Pseudomonas aeruginosa [6] was “inactive” in each case.
As for `CCOc1ccc(/C=C/c2ccc3ccccc3[n+]2C)cc1.COc1ccc(S(=O)(=O)[O-])cc1`, the MIC result in the experiment on Staphylococcus aureus [1], in the experiment on Pseudomonas aeruginosa [6] and with Salmonella typhi [7] was “inactive” throughout.
Consider `CN(C)c1ccc(/C=C/c2cccc[n+]2C)cc1.O=S(=O)([O-])c1ccc(Br)cc1`, for which the MIC result in the experiment on Staphylococcus aureus [1], in the experiment with Bacillus subtilis [4], in the experiment on Enterococcus faecalis [5], in the experiment with Enterococcus faecalis [2], with Pseudomonas aeruginosa [6] and in the experiment with Salmonella typhi [7] was “inactive” in each case. The MIC result in the experiment on Shigella sonnei [3] was “inactive”.
Take `CCOc1ccc(/C=C/c2cccc[n+]2C)cc1`: the MIC result with Staphylococcus aureus [1], in the experiment with Bacillus subtilis [4], in the experiment on Enterococcus faecalis [5], in the experiment on Enterococcus faecalis [2], in the experiment with Pseudomonas aeruginosa [6] and in the experiment on Salmonella typhi [7] was “inactive” throughout. In addition, in the experiment with Shigella sonnei [3], the MIC entry was “inactive”.
For `CN(C)c1ccc(/C=C/c2cccc[n+]2C)cc1.Nc1ccc(S(=O)(=O)[O-])cc1`, the MIC entry in the experiment on Staphylococcus aureus [1], in the experiment with Bacillus subtilis [4], in the experiment with Enterococcus faecalis [2], with Pseudomonas aeruginosa [6], with Salmonella typhi [7] and with Shigella sonnei [3] was “inactive” in each case.
As for `CN(C)c1ccc(/C=C/c2ccc3ccccc3[n+]2C)cc1.COc1ccc(S(=O)(=O)[O-])cc1`, the MIC entry with Staphylococcus aureus [1], in the experiment on Pseudomonas aeruginosa [6] and in the experiment with Salmonella typhi [7] was “inactive” each time.
As to `CCOc1ccc(/C=C/c2ccc3ccccc3[n+]2C)cc1`, the MIC result in the experiment with Staphylococcus aureus [1], with Pseudomonas aeruginosa [6] and with Salmonella typhi [7] was “inactive” throughout.
Consider `CCOc1ccc(/C=C/c2cccc[n+]2C)cc1.COc1ccc(S(=O)(=O)[O-])cc1`, for which the MIC entry in the experiment with Staphylococcus aureus [1], in the experiment on Bacillus subtilis [4], in the experiment with Enterococcus faecalis [5], in the experiment with Enterococcus faecalis [2], with Pseudomonas aeruginosa [6] and with Salmonella typhi [7] was “inactive” throughout. Further, the MIC result in the experiment with Shigella sonnei [3] was “inactive”.
In the case of `CN(C)c1ccc(/C=C/c2ccc3ccccc3[n+]2C)cc1.Nc1ccc(S(=O)(=O)[O-])cc1`, the MIC against Staphylococcus aureus [8] amounted to 2.34 µg/mL; against Staphylococcus aureus [9], 75 µg/mL; against Bacillus subtilis [10], 18.8 µg/mL; in the experiment with Enterococcus faecalis [11] it was 18.8 µg/mL; with Enterococcus faecalis [12], 75 µg/mL; in the experiment with Pseudomonas aeruginosa [13] it was 150 µg/mL. Moreover, the MIC against Salmonella typhi [14] and against Shigella sonnei [15] was 75 µg/mL each time.
Regarding `CCOc1ccc(/C=C/c2ccc3ccccc3[n+]2C)cc1.O=S(=O)([O-])c1ccc(Br)cc1`, the MIC result in the experiment with Pseudomonas aeruginosa [6] and in the experiment on Salmonella typhi [7] was “inactive” throughout.
